Reference: ChEMBL document CHEMBL3877272, “Synthesis and anti-mitotic activity of 6,7-dihydro-4H-isothiazolo[4,5-b]pyridin-5-ones: In vivo and cell-based studies” (Eur J Med Chem, 2017)
Activity calls are given as the source filed them.

Experiments:
Paracentrotus lividus [1] = assay: Antimitotic activity in sea urchin embryo assessed as cleavage alteration exposed 8 to 15 mins after fertilization 45 to 55 mins before first mitotic cycle completion measured at 2.5 to 5.5 hrs post dose; format: functional
Method in brief: (§1)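 Paracentrotus lividus eggs, fertilized in filtered seawater, cultured as monolayer (up to 2000 embryos/mL) at room temperature. Exposed 8–15 min post-fertilization to 2-fold decreasing concentrations (DMSO stock diluted in EtOH; final DMSO ≤0.05%, EtOH ≤1%). Cleavage alteration scored at 8-cell, arrest at early blastula stage (2.5–5.5 h). Effective threshold concentration reported; duplicate measurements.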

Paracentrotus lividus [2] = assay: Antimitotic activity in sea urchin embryo assessed as cleavage arrest exposed 8 to 15 mins after fertilization 45 to 55 mins before first mitotic cycle completion measured at 2.5 to 5.5 hrs post dose; format: functional; method in brief: as §1
Paracentrotus lividus [3] = assay: Antimitotic activity in sea urchin free-swimming blastulae assessed as microtubule destabilization by measuring embryo spinning exposed 8 to 10 hrs after fertilization measured after 15 mins to 20 hrs; format: functional, Blastula
Method in brief: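 Free-swimming P. lividus blastulae just after hatching (8–10 h post-fertilization) from same culture, exposed in seawater to 2-fold decreasing concentrations (DMSO stock diluted in EtOH). Settling to well bottom with rapid spinning around animal-vegetal axis scored by light microscopy over 15 min–20 h. Effective threshold concentration; duplicate measurements.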

[4] = Solubility in seawater assessed as micro-crystal formation at 2 uM by light microscopy; format: physicochemical
Method in brief: (§2)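 Compound from 10 mM DMSO stock diluted 10-fold in 96% EtOH, added to seawater with sea urchin embryos; microcrystal formation checked by light microscopy.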

[5] = Antiproliferative activity against human NCI60 cells measured after 48 hrs by SRB assay; format: functional; conditions: NCI60, 48 h
[6] = Antiproliferative activity against human OVCAR8 cells measured after 3 to 4 days by Celltiter-Glo luminescent cell viability assay; format: functional; conditions: OVCAR-8
[7] = Antiproliferative activity against human NCI/ADR-RES cells measured after 3 to 4 days by Celltiter-Glo luminescent cell viability assay; format: functional
[8] = Antiproliferative activity against human Caov3 cells measured after 96 hrs by Celltiter-Glo assay; format: functional, cell-based; conditions: Caov-3, 96 h
Method in brief: (§3)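 Cells plated 24 h, then treated 96 h with 0.1% DMSO or concentrations […]; growth by CellTiter-Glo luminescence, normalized to DMSO control; IC50 from dose–response curves by logistic nonlinear regression; mean of three independent experiments.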

[9] = Antiproliferative activity against human TOV112D cells measured after 96 hrs by Celltiter-Glo assay; format: functional, cell-based; method in brief: as §3
[10] = Antiproliferative activity against human MDA-MB-231 cells measured after 96 hrs by Celltiter-Glo assay; format: functional, cell-based; conditions: MDA-MB-231, 96 h; method in brief: as §3
[11] = Antiproliferative activity against human MDA-MB-468 cells measured after 96 hrs by Celltiter-Glo assay; format: functional, cell-based; conditions: MDA-MB-468, 96 h; method in brief: as §3
[12] = Antiproliferative activity against human MDA-MB-468 cells measured after 48 hrs by SRB assay; format: functional, cell-based; conditions: MDA-MB-468, 48 h
[13] = Antiproliferative activity against human MDA-MB-435 cells measured after 96 hrs by Celltiter-Glo assay; format: functional, cell-based; conditions: MDA-MB-435, 96 h; method in brief: as §3
[14] = Antiproliferative activity against human MDA-MB-435 cells measured after 48 hrs by SRB assay; format: functional, cell-based; conditions: MDA-MB-435, 48 h
[15] = Antiproliferative activity against human NCI-H1975 cells measured after 96 hrs by Celltiter-Glo assay; format: functional, cell-based; conditions: NCI-H1975, 96 h; method in brief: as §3
[16] = Antiproliferative activity against human MDA-MB-DYT2 cells measured after 96 hrs by Celltiter-Glo assay; format: functional, cell-based; method in brief: as §3
[17] = Antiproliferative activity against human A2780 cells measured after 3 days by Celltiter-Glo assay; format: functional, cell-based; conditions: A2780, 72 h
Method in brief: (§4)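 Cells in ATCC-recommended medium, STR-authenticated, mycoplasma-tested; 3-day exposure to varying concentrations; viability by CellTiter-Glo luminescence normalized to DMSO control; IC50 from logistic nonlinear regression; mean of three independent experiments.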

[18] = Antiproliferative activity against human A2780cis cells measured after 3 days by Celltiter-Glo assay; format: functional, cell-based; conditions: A2780cisR, 72 h; method in brief: as §4
[19] = Antiproliferative activity against human A2780/ADR cells measured after 3 days by Celltiter-Glo assay; format: functional, cell-based; conditions: 72 h; method in brief: as §4
[20] = Antiproliferative activity against human MOR cells measured after 3 days by Celltiter-Glo assay; format: functional, cell-based; conditions: 72 h; method in brief: as §4
[21] = Antiproliferative activity against human MOR/CPR cells measured after 3 days by Celltiter-Glo assay; format: functional, cell-based; conditions: 72 h; method in brief: as §4
[22] = Antiproliferative activity against human adriamycin-resistant MOR cells measured after 3 days by Celltiter-Glo assay; format: functional, cell-based; conditions: 72 h; method in brief: as §4
[23] = Cell cycle arrest in human NCI-H1975 cells assessed mitotic index by measuring level of phospho-histone H3 positive cells at 1 uM measured after 24 hrs by DNA dye based flow cytometry (reference value: 1.9); format: functional
[24] = Cell cycle arrest in human MDA-MB-468 cells assessed mitotic index by measuring level of phospho-histone H3 positive cells at 1 uM measured after 24 hrs by DNA dye based flow cytometry (reference value: 2.18); format: functional
[25] = Cell cycle arrest in human NCI-H1975 cells assessed as accumulation in G2/M phase at 1 uM measured after 24 hrs by DNA dye based flow cytometry (reference value: 20%); format: functional
Method in brief: (§5)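 Cells exposed to 1 µM compound or 0.1% DMSO for 24 h; stained with bivariate cell cycle kit (DNA dye); Sub-G1, G1, S and G2/M fractions by flow cytometry as mean percentage with standard error; two independent experiments in duplicate.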

[26] = Cell cycle arrest in human NCI-H1975 cells assessed as reduction in G1 phase at 1 uM measured after 24 hrs by DNA dye based flow cytometry; format: functional; method in brief: as §5
[27] = Cell cycle arrest in human NCI-H1975 cells assessed as reduction in S phase at 1 uM measured after 24 hrs by DNA dye based flow cytometry; format: functional; method in brief: as §5
[28] = Cell cycle arrest in human NCI-H1975 cells assessed as accumulation in sub-G1 phase at 1 uM measured after 24 hrs by DNA dye based flow cytometry; format: functional; method in brief: as §5
[29] = Cell cycle arrest in human MDA-MB-468 cells assessed as accumulation in sub-G1 phase at 1 uM measured after 24 hrs by DNA dye based flow cytometry; format: functional; method in brief: as §5
[30] = Cell cycle arrest in human MDA-MB-468 cells assessed as reduction in S phase at 1 uM measured after 24 hrs by DNA dye based flow cytometry; format: functional; method in brief: as §5
[31] = Cell cycle arrest in human MDA-MB-468 cells assessed as reduction in G1 phase at 1 uM measured after 24 hrs by DNA dye based flow cytometry; format: functional; method in brief: as §5
NCI-H1975 = assay: Induction of microtubule disintegration in human NCI-H1975 cells at 1 uM measured upto 24 hrs by Hoechst staining-based laser scanning microscopic method; format: cell-based
Method in brief: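 NCI-H1975 cells, 0.1% DMSO or 1 µM compound for 6, 16 and 24 h; paraformaldehyde-fixed, Triton-permeabilized, BSA-blocked, anti-β-tubulin (1:1000, overnight 4 °C) with Alexa Fluor 647 secondary, Hoechst nuclear counterstain; laser scanning confocal imaging.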

Paracentrotus lividus [32] = assay: Antimitotic activity in early pluteus stage of sea urchin embryo assessed as growth inhibition of skeletal spicules at 1 uM; format: functional, tissue-based; conditions: Spicule
Method in brief: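 P. lividus embryos (gametes by intracoelomic 0.5 M KCl, fertilized in filtered seawater, room temperature, paddle agitation 60 rpm); compound from 10 mM DMSO stock diluted 10-fold in 96% EtOH; growth of skeletal spicules scored by light microscopy at early pluteus stage.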

[33] = Antiproliferative activity against human NCI60 cells at 10 uM after 48 hrs by SRB assay relative to control; format: functional; conditions: NCI60, 48 h, read-out: GI
[34] = Solubility in DMSO; format: physicochemical
[35] = Solubility in seawater assessed as micro-crystal formation at 1 uM by light microscopy; format: physicochemical; method in brief: as §2

SMILES | EC (Paracentrotus lividus [1]) [µM] | EC (Paracentrotus lividus [2]) [µM] | EC (Paracentrotus lividus [3]) [µM] | GI50 [5] [nM] | GI50 [6] [µM] | GI50 [7] [nM] | IC50 [8] [nM] | IC50 [9] [nM] | IC50 [10] [nM] | IC50 [11] [nM] | IC50 [12] [nM] | IC50 [13] [nM] | IC50 [14] [nM] | IC50 [15] [nM] | IC50 [16] [nM] | Activity (Paracentrotus lividus [32]) | other results
COc1ccc(-c2nsc3c2NC(=O)CC3c2cccc(OC)c2)cc1 (stereo not given) | 0.01 | 0.05 | 0.1 | 1550 | 3.22 | 420 | 1480 | 808 | 1390 | 662 | 395 | 591 | 282 | 1980 | 1910 |  | solubility [4]: Insoluble
COc1ccc(-c2nsc3c2NC(=O)CC3c2ccsc2)cc1 (stereo not given) | 0.002 | 0.005 | 0.1 | 302 |  |  | 152 | 136 | 192 | 163 | 117 | 80.7 | 23.5 | 254 | 309 |  | IC50 [17]: 229 nM; IC50 [18]: 187 nM; IC50 [19]: 355 nM; IC50 [20]: 702 nM; IC50 [21]: 321 nM; IC50 [22]: 63 nM; Activity index [23]: 6.95; Activity index [24]: 11.3; Activity [25]: 30%; Activity [26]: Active; Activity [27]: Active; Activity [28]: Active; Activity [29]: Active; Activity [30]: Active; Activity [31]: Active; Activity (NCI-H1975): Active
COc1cc(C2CC(=O)Nc3c(-c4ccc(F)cc4)nsc32)c(OC)c2c1OCO2 (stereo not given) | >4 | >4 | >4 |  |  |  |  |  |  |  |  |  |  |  |  | Active | 
COc1cc(C2CC(=O)Nc3c(-c4ccc(F)cc4)nsc32)cc2c1OCO2 (stereo not given) | >4 | >4 | >4 |  |  |  |  |  |  |  |  |  |  |  |  | Active | inhibition of growth at 10 µM [33]: 10.1%
COc1ccc(-c2nsc3c2NC(=O)CC3c2cc(OC)c3c(c2)OCO3)cc1 (stereo not given) | >4 | >4 | >4 |  |  |  |  |  |  |  |  |  |  |  |  |  | solubility [34]: Soluble
COc1ccc(-c2nsc3c2NC(=O)CC3c2ccc3c(c2)OCO3)cc1 (stereo not given) | 0.01 | 0.1 | 0.2 | 1550 | 3.04 | 524 |  |  |  |  |  |  |  |  |  |  | solubility [35]: Insoluble
